Published values collected from several papers.
Lines come from different studies, so protocols differ.
Cell line: HeLa
Observed: cell growth or viability

SMILES | test | setting | endpoint | result
COc1ccc(NS(=O)(=O)c2ccc(N)cc2)cc1OC | XTT | 72 h | IC50 | > 100 µM
CCOP(=O)(OCC)[C@@H]1C[C@H](n2cc(Cn3cnc4c(N)ncnc43)nn2)ON1C (relative stereo) |  | 72 h | CC50 | ≥ 250 µM
COc1cc2nnn(S(=O)(=O)c3ccc(N(C)C)cc3)c2cc1OC | XTT | 72 h | IC50 | 55 µM
Cc1ccn2c(C(=O)N3CCN(Cc4cn(-c5ccccc5)nn4)CC3)c(C)nc2c1 | resazurin |  | CC50 | > 100 µM
CCOP(=O)(OCC)[C@@H]1C[C@H](n2cc(C(=O)OC)nn2)ON1C (relative stereo) |  | 72 h | CC50 | > 250 µM
Cc1ccc(-n2cc(CN3CCN(C(=O)c4c(C)nc5ccc(Cl)cn45)CC3)nn2)cc1C | resazurin |  | CC50 | > 100 µM
COc1ccc(OC)c(NS(=O)(=O)c2ccc(OC)c([N+](=O)[O-])c2)c1 | XTT | 72 h | IC50 | > 100 µM
CC(=O)O[C@H]1C(=O)[C@@]2(C)[C@H]([C@H](OC(=O)c3ccccc3)[C@]3(O)C[C@H](OC(=O)[C@H](O)[C@@H](NC(=O)c4ccccc4)c4ccccc4)C(C)=C1C3(C)C)[C@]1(OC(C)=O)CO[C@@H]1C[C@@H]2O | MTT | 48 h | IC50 | 4.8 µM
CNc1ccc(S(=O)(=O)Nc2ccc(OC)nc2)cc1 | XTT | 72 h | IC50 | > 100 µM
COC(=O)CNC(=O)C(=O)OC |  |  | CC50 | > 1000 µM
COc1cc(NS(=O)(=O)c2ccc([N+](=O)[O-])cc2)cc(OC)c1 | XTT | 72 h | IC50 | > 100 µM
CCCCCCCCCc1cn(CCN2CCN(C(=O)c3c(C)nc4cc(C)ccn34)CC2)nn1 | resazurin |  | CC50 | 62.7 µM
CCOP(=O)(OCC)[C@@H]1C[C@H](n2cc(-c3ccccn3)nn2)ON1C |  | 72 h | CC50 | > 250 µM
CCCCCCCCCc1cn(CCN2CCN(C(=O)c3c(C)nc4ccc(Cl)cn34)CC2)nn1 | resazurin |  | CC50 | > 100 µM
CCOP(=O)(OCC)[C@@H]1C[C@H](n2cc(-c3nccn3C)nn2)ON1C |  | 72 h | CC50 | > 250 µM
Cc1nc2ccc(Cl)cn2c1C(=O)N1CCN(Cc2cn(-c3cccc([N+](=O)[O-])c3)nn2)CC1 | resazurin |  | CC50 | > 100 µM
COc1ccc(S(=O)(=O)Nc2cc(C#N)ccc2OS(=O)(=O)c2ccc(OC)cc2)cc1 | XTT | 72 h | IC50 | 77 µM
Cc1ccn2c(C(=O)N3CCN(Cc4cn(-c5ccc(F)c(Cl)c5)nn4)CC3)c(C)nc2c1 | resazurin |  | CC50 | > 100 µM
CCOP(=O)(OCC)[C@@H]1C[C@@H](n2cc(Cn3ccc(NC(C)=O)nc3=O)nn2)ON1C (racemic) |  | 72 h | CC50 | > 250 µM
